# Source: PubChem BioAssay
# Rows were chosen to be rich in hits. Some 5.9% of all compounds tested hit in one or more screens of this group.
# T cruzi growth-1 – T. cruzi proliferation inhibition; AID 624255; inhibition, % at 8.34 µM; actives 5.9% (n = 77,000); T. cruzi beta-gal in NIH3T3, GalScreen luminescence, 90 h;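 active = mean inhibition above about 93%, with at least 55% of replicates each passing it, limit read from the data, passing the limit was not always enough; inconclusive = only one of those two conditions holds; inactive = neither condition holds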
# GASC1 inh – blocks human GASC-1 (KDM4C) demethylase activity; GST-KDM4C 2-372, H3K9me3 peptide, LANCE TR-FRET; actives 0.15% (n = 96,000); inhibition, % at 12.5 µM;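 active = mean replicate inhibition above about 25%, with at least 55% of replicates also reaching it, limit read from the data, passing the limit was not always enough; inconclusive = only one of those two conditions met; inactive = neither condition met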
# Target sequence (Q9H3R0 2-372 limits assumed): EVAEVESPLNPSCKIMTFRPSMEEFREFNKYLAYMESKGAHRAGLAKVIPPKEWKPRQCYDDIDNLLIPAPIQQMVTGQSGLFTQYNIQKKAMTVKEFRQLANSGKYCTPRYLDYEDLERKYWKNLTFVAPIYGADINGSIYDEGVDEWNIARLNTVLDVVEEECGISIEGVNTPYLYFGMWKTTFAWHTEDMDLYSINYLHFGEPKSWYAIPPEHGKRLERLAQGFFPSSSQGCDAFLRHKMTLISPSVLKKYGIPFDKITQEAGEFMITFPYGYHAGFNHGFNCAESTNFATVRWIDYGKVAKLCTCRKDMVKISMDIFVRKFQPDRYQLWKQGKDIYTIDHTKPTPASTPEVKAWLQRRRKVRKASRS
#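 System: N-terminal GST-fused human GASC-1 (KDM4C) fragment, residues 2-372; amount: enzyme final amount 10 nM; incubation: reaction 30 min RT, detection step 1 h RT; medium: HEPES buffer, pH 7.5, plus ascorbate; technique: LANCE TR-FRET, Eu antibody, ULight-streptavidin, EDTA, ex 340 nm, em 618/671 nm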
# IDH1 R132H inh – inhibitors of human IDH1 R132H. O75874. IDH1 R132H reductase, diaphorase/resazurin fluorescence, 60 min. AID 624101. actives 0.18% (n = 70,000). inhibition, % at 10 µM; in the data active = inhibition above about 34%; inconclusive = no clear call, values can overlap the other calls; inactive = below about 11%;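 note: 0% = DMSO and 100% = no enzyme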
# Pf Dd2 inh – P. falciparum Dd2 growth inhibition; SYBR Green, 72 h; hits give low values; activity change, % at 10 µM; actives 2.3% (n = 94,000); AID 1159554; in the data active = activity change below about -80%; inconclusive = no clear call, values can overlap the other calls
# T cruzi growth-2 – Trypanosoma cruzi proliferation inhibition. shares compounds with T cruzi growth-1. T. cruzi beta-gal in NIH3T3, GalScreen luminescence, 90 h. inhibition, % at 8.35 µM. actives 72% (n = 5,600). AID 651739;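 active = mean replicate inhibition above about 95% and at least 55% of replicates individually reaching it, limit read from the data; inconclusive = only one of the two criteria is met; inactive = neither criterion is met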
# T cruzi growth-3 – Trypanosoma cruzi proliferation inhibition. actives 21% (n = 5,600). shares compounds with T cruzi growth-1. AID 651740. T. cruzi beta-gal in NIH3T3, GalScreen luminescence, 90 h. inhibition, % at 2.09 µM;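 active = mean inhibition above about 95%, with at least 55% of replicates also reaching it, limit read from the data; inconclusive = meets just one of the two conditions; inactive = meets neither condition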;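 note: plate controls were neutral control median for no effect and positive control median for full effect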
# NIH3T3 tox – cytotoxicity in mouse NIH/3T3 fibroblasts. shares compounds with T cruzi growth-1. AID 651742. NIH/3T3 viability, CellTiter-Glo ATP luminescence, 90 h. cytotoxicity (signal decrease), % at 8.35 µM. actives 14% (n = 5,600);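 active = mean signal decrease across replicates above about 35% based on untreated-well scatter, with enough replicates individually passing, limit read from the data; inconclusive = no rule stated though some were filed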;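 note: 0% = median of neutral control wells and 100% = median of positive control wells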
# NIH3T3 tox 2 – cytotoxicity in mouse NIH/3T3 fibroblasts | actives 56% (n = 5,600) | NIH/3T3 viability, CellTiter-Glo ATP luminescence, 90 h | AID 651744 | shares compounds with T cruzi growth-1 | inhibition, % at 24.9 µM;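 active = mean loss of cell viability signal at or above a set limit, and enough replicates individually reaching it; inconclusive = meets only the mean limit or only the replicate share; inactive = meets neither condition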;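 note: 0% = median of neutral control wells and 100% = median of positive control wells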
# * marks the source's active call; other numbers are inactive results; ? = inconclusive; / = no result given.
SMILES,T cruzi growth-1,GASC1 inh,IDH1 R132H inh,Pf Dd2 inh,T cruzi growth-2,T cruzi growth-3,NIH3T3 tox,NIH3T3 tox 2
COc1ccc(NC(=O)Nc2ccc3c(c2)C(=O)N([C@@H](C)CO)C[C@@H](C)[C@H](CN(C)C(=O)Nc2ccc(F)cc2)OCCCC[C@H](C)O3)cc1,/,-1,0,-4,/,/,/,/
C[C@@H]1CCCCO[C@@H](CN(C)Cc2ccc3c(c2)OCO3)[C@@H](C)CN([C@H](C)CO)C(=O)c2cc(NC(=O)Nc3cccc4ccccc34)ccc2O1,93,-2,/,31,/,/,/,/
C[C@@H]1CN([C@@H](C)CO)C(=O)Cc2cc(NC(=O)Nc3cccc4ccccc34)ccc2O[C@H]1CN(C)Cc1ccc(-c2ccccc2)cc1,107*,-5,0,-43,102*,106*,11,6
COC(=O)Cc1c(/C(Cl)=C/C(=O)O)oc2cc(C)cc(O)c2c1=O,/,/,-1,/,/,/,/,/
CNc1nc(NC(C)C)nc(Oc2ccc(=O)[nH]n2)n1,/,/,0,/,/,/,/,/
O=C(C1CC1)N1CCCCN2[C@@H](CO)[C@H](c3ccc(C#CC4CCCC4)cc3)[C@@H]2C1,95,-1,/,3,/,/,/,/
COc1ccccc1C#Cc1cnc2c(c1)C(=O)N([C@H](C)CO)C[C@@H](C)[C@H](CN(C)C(=O)CC1CC1)O2,108*,-1,/,-63,102*,30,-3,39*
Cc1cccc(-c2ccc([C@@H]3[C@@H](CO)N4CCCCN(CCC(F)(F)F)C[C@@H]34)cc2)c1,93,-2,/,-22,/,/,/,/
COC(=O)c1c(NC(=O)CC2Nc3cccc4cccc(c34)NC2=O)sc(C)c1C (stereo not drawn),/,/,0,/,/,/,/,/
C[C@H](CO)N1C[C@H](C)[C@H](CN(C)S(=O)(=O)c2ccccc2)OCCCC[C@H](C)Oc2ccc(NC(=O)Nc3ccc(F)cc3)cc2C1=O,109*,-1,0,-61,106*,83,26,?
CC(=O)OC1CC2(C)C3CC=C4C(CC(O)C(O)C4(C)C)C3(C)CCC2(C)C1C(C)(O)C(=O)CCC(C)(C)O (stereo not drawn),/,/,0,/,/,/,/,/
COc1ccc(S(=O)(=O)Nc2ccc3c(c2)C(=O)N([C@@H](C)CO)C[C@@H](C)[C@@H](CN(C)S(=O)(=O)c2ccc(F)cc2)OCCCC[C@H](C)O3)cc1,44,-1,/,-63,/,/,/,/
C[C@@H]1CN([C@H](C)CO)C(=O)c2cc(NC(=O)Nc3ccc(F)cc3)ccc2O[C@@H](C)CCCCO[C@@H]1CN(C)Cc1ccc(Cl)c(Cl)c1,101*,12,0,-79,96*,105*,-29,-12
C[C@@H]1CN([C@@H](C)CO)C(=O)c2cccc(NC(=O)C3CCOCC3)c2O[C@H]1CN(C)Cc1ccc(C(=O)Nc2ccccc2N)cc1,107*,6,/,-67,105*,83,14,13
COc1ccc(CNC(=O)c2cc3c(c(-c4cccc(-c5ccc(C#N)cc5)c4)n2)[C@@H](CCO)N([S@](=O)C(C)(C)C)C3)cc1,98*,-2,0,-53,111*,107*,21,38*
C[C@H]1CN([C@@H](C)CO)S(=O)(=O)c2ccc(C#CCC3CCCC3)cc2O[C@@H]1CN(C)C(=O)CC1CC1,121*,/,0,-66,103*,113*,-22,105*
C[C@H](CO)N1C[C@H](C)[C@H](CN(C)C(=O)c2ccc(F)cc2)Oc2cc(-c3cccc(C#N)c3)ccc2S1(=O)=O,104*,-1,0,-68,71,74,7,64*
C=Cc1ccc(O[C@@H]2O[C@H](CO)[C@@H](O)[C@H](O)[C@H]2O[C@@H]2O[C@@H](C)[C@H](O)[C@@H](O)[C@H]2O)cc1,/,/,0,/,/,/,/,/
C[C@@H]1CCCCO[C@H](CN(C)S(=O)(=O)c2ccccc2)[C@H](C)CN([C@H](C)CO)C(=O)c2cc(NS(=O)(=O)c3ccc(Cl)cc3)ccc2O1,117*,-2,2,-36,100*,102*,17,4
C[C@@H]1CN([C@H](C)CO)S(=O)(=O)c2ccc(C#CC3CCCCC3)cc2O[C@H]1CN(C)C,84,-2,0,-59,/,/,/,/
C[C@H](CO)N1C[C@H](C)[C@@H](CN(C)Cc2ccncc2)Oc2cc(-c3ccncc3)ccc2S1(=O)=O,116,-2,/,-36,/,/,/,/
C[C@@H]1CCCCO[C@@H](CN(C)S(=O)(=O)c2ccccc2)[C@@H](C)CN([C@H](C)CO)C(=O)c2cc(NC(=O)Nc3ccc(F)cc3)ccc2O1,87,1,/,-71,/,/,/,/
O=S(=O)(c1cccs1)N1CCCCN2[C@H](CO)[C@@H](c3ccc(Br)cc3)[C@@H]2C1,88,-2,/,12,/,/,/,/
O=C(c1cccc(F)c1)N1CCCCN2[C@H](CO)[C@H](c3ccc(-c4cccnc4)cc3)[C@H]2C1,60,1,/,-6,/,/,/,/
O=C(Nc1cc(F)ccc1F)N1CCCCN2[C@H](CO)[C@H](c3ccc(-c4ccncc4)cc3)[C@H]2C1,101*,-1,/,-19,111*,80,7,19
SMILES,T cruzi growth-1,GASC1 inh,IDH1 R132H inh,Pf Dd2 inh,T cruzi growth-2,T cruzi growth-3,NIH3T3 tox,NIH3T3 tox 2
C[C@@H]1CN([C@@H](C)CO)C(=O)c2cc(NC(=O)Nc3cccc4ccccc34)ccc2O[C@@H](C)CCCCO[C@H]1CN(C)Cc1ccc(C(F)(F)F)cc1,?,0,-11,-52,109*,117*,29,11
C[C@@H]1CN([C@H](C)CO)C(=O)c2cc(NS(=O)(=O)c3ccc(Cl)cc3)ccc2O[C@@H]1CN(C)Cc1ccc(-c2ccccc2)cc1,?,0,-3,10,98*,85,92*,105*
C[C@H]1CN([C@@H](C)CO)S(=O)(=O)c2ccc(C#Cc3cccnc3)cc2O[C@H]1CN(C)C(=O)Nc1ccc2c(c1)OCO2,102*,-1,/,?,64,43,8,11
Cc1ccc(C)c(NC(=O)c2ccc(OCC(=O)Nc3cccc(Cl)c3)cc2)c1,/,/,0,/,/,/,/,/
Cc1cccc(S(=O)(=O)N2CCCCN3[C@H](C2)[C@@H](c2ccc(C#C[C@H](C)O)cc2)[C@@H]3CO)c1,101*,0,/,-6,102*,66,65*,27*
COc1ccc(C#Cc2ccc3c(c2)O[C@@H](CN(C)C(=O)NC2CCCCC2)[C@H](C)CN([C@@H](C)CO)S3(=O)=O)cc1,?,-4,0,-67,100*,99*,-30,-3
C[C@@H]1CN([C@@H](C)CO)S(=O)(=O)c2ccc(-c3ccncc3)cc2O[C@H]1CN(C)C,98*,-1,-7,11,97*,15,2,19
